# Test results reported in PubChem BioAssay.
# Activity calls are given as the source filed them.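 How the source made its calls, unless noted: active means visually confirmed hit in the image check and inhibition above 20%; inconclusive means visually confirmed hit but inhibition not above 20%; inactive means no visual hit in the image check.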
# Tests used:
# [1] = inhibitors of TNFa-induced NFkB p65 translocation, primary screen, imaging, HUVEC, MLSMR starter and 10KST1 sets (AID 438;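 active means inhibition above 20% together with a positive visual image hit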;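 further: compound added about 3h40 before a 20 min TNFalpha stimulation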;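 on inhibition: signal is the nuclear over cytoplasmic p65 intensity ratio per well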); conditions: HUVEC TNFa-induced p65 nuclear translocation; cell count: measured here: nuclei count (cytotoxicity indicator), at 2.08 µM; inhibition: at 2 µM, stronger effect = higher value, 0% TNFa-plus-vehicle, 100% no-TNFa wells
# [2] = inhibitors of mutant huntingtin aggregation, primary screen, imaging, exon1htt(103Q)mCFP cells, high-content imaging (AID 483;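 active means visual image review flags a hit and inhibition of aggregation exceeds 20%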;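 further: compound exposure lasted 3 days before fixation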;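 on nuclei count: percent of the per-plate median nuclei count of sample wells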); conditions: exon1htt(103Q)mCFP cell line, aggregate imaging, at 2 µM; inhibition of aggregation: stronger effect = higher value; nuclei count: measured here: cell count, toxicity
# [3] = inhibitors of E-selectin induction by TNFa, primary screen, imaging, HUVEC, immunofluorescence, MLSMR starter and 10KST1 sets (AID 487); conditions: HUVEC TNFalpha-induced E-selectin immunofluorescence imaging, at 2 µM; inhibition: stronger effect = higher value; nuclei count: measured here: cell number, toxicity;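 on inhibition: signal is fraction of cell area covered by stained E-selectin grains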;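 on nuclei count: 100% = median nuclei count of all wells on the same plate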
# [4] = target: Voltage-gated potassium channel subunit beta-2 (Rattus norvegicus) (UniProt P62483); assay: KvBeta enzyme negative modulators, primary screen, biochemical, NADPH fluorescence (AID 622;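 active means fluorescence slope higher than the sample average by over 3 SD, cut at about -0.22 in these data, passing the limit was not always enough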;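 further: slope of raw intensity against log time taken from 70 to 1610 s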); conditions: recombinant KvBeta, 4-cyanobenzaldehyde reduction, at 10 µM, stronger effect = higher value
# Voltage-gated potassium channel subunit beta-2 (Rattus norvegicus), sequence (P62483 whole entry, looked up): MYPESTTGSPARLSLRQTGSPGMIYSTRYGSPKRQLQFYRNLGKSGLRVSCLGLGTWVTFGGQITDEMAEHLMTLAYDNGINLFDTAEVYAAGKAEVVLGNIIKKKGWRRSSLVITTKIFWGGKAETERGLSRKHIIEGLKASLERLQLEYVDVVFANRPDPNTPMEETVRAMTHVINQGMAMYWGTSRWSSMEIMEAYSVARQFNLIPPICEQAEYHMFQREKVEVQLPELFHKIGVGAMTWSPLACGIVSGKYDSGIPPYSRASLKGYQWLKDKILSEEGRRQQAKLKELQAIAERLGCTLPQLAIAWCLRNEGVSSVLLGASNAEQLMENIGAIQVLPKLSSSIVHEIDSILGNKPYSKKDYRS
# [5] = target: Voltage-gated potassium channel subunit beta-2 (Rattus norvegicus) (UniProt P62483); assay: KvBeta positive modulators, primary screen, biochemical, NADPH fluorescence (AID 623;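 active means NADPH fluorescence slope more negative than the mean of all samples by about 3 SD, 99.7% confidence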;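 further: fluorescence intensity change per second fitted from 20 to 320 s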); conditions: Recombinant KvBeta, NADPH fluorescence decrease slope, 10 min; at 10 µM; stronger effect = lower value
# [6] = target: Muscarinic acetylcholine receptor M4 (Homo sapiens) (UniProt P08173); assay: compounds altering M4/GIRK thallium flux, either direction, primary screen, M4 allosteric agonist project, cell-based, HEK293 M4/GIRK, BTC-AM (AID 625;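 active means fluorescence slope after compound addition differing from the mean of all tested samples at 99.7% confidence, mostly higher but some lower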;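 further: thallium influx through GIRK channels coupled to M4 in HEK293 cells with BTC-AM dye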); conditions: at 10 µM, actives lie on both sides
# Muscarinic acetylcholine receptor M4 (Homo sapiens), sequence (P08173 whole entry, looked up): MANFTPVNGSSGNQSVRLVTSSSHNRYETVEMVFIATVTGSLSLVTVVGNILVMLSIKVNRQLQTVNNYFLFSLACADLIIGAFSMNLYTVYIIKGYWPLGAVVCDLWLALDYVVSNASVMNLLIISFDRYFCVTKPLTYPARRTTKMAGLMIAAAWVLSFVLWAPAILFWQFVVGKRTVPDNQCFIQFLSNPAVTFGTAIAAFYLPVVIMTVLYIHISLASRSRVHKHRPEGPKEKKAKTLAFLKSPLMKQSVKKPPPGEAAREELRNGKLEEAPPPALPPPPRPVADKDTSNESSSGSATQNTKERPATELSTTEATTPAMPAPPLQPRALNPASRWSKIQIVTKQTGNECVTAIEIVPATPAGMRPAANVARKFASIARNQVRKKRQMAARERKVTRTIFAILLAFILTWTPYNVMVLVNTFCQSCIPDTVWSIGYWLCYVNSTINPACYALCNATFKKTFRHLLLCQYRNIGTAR
# Procedure, shortened: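 System: HEK293 cells with M4 receptor and GIRK channels | Incubation: Cells overnight at 37 °C, BTC-AM loading 1 h, reads 2 min total | Technique: Kinetic BTC-AM fluorescence sampled at 1 Hz, 10 s pre-addition baseline | Measure: Post-addition slope, 15–24 s, of baseline-normalized fluorescence | Control set: Carbachol positive, DMSO negative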
# [7] = inhibitors of Sendai virus-induced IRF3 signaling, primary screen, TLR/RLR signaling modifier project, cell-based, Sendai virus stimulus, luciferase, 10K MLSCN set (AID 602276;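 active means inhibition at or above 50% at 10 µM; inactive means inhibition below 50%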;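 further: firefly luciferase from ISG56 promoter only with Renilla not read in this screen; 0% = Sendai virus plus DMSO and 100% = medium plus DMSO without virus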); conditions: HEK293 RL24 IRF3 luciferase reporter, at 10 µM, stronger effect = higher value
# [8] = inhibitors of poly I:C-induced TLR3 signaling, primary screen, cell-based, poly I:C stimulus, luciferase, 10K MLSCN set (AID 602277;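 active means inhibition of the reporter signal at or above 50%; inactive means inhibition below 50%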); conditions: HEK293-TLR3 RL24 IRF3 luciferase reporter, at 10 µM, stronger effect = higher value
SMILES,cell count [1],inhibition [1],inhibition of aggregation [2],nuclei count [2] [%],inhibition [3],nuclei count [3] [%],fluorescence slope [4],NADPH fluorescence slope [5],fluorescence slope [6],inhibition [7],inhibition [8]
Cc1noc(C)c1C(=O)OCC(=O)Nc1ccccc1C(=O)NC(C)c1ccccc1 (centres undefined),503,4.7% (inactive),-4% (inactive),94.3,-72.6% (inactive),106,-0.414 (inactive),-0.000106 (inactive),0.00545 (inactive),9.57% (inactive),7.74% (inactive)
CCn1c(=O)cc(OCC(=O)NCCCN2CC(C)CC(C)C2)c2ccccc21 (centres undefined),395,-5.5% (inactive),-18.3% (inactive),111,-25% (inactive),123,-0.511 (inactive),-0.000129 (inactive),0.00485 (inactive),69.4% (active),55.8% (active)
COc1ccc(CN2C(=O)C(O)(CC(=O)c3c(C)n[nH]c3C)c3ccccc32)cc1OC (centres undefined),264,-12.6% (inactive),-2.3% (inactive),92.8,-27.7% (inactive),97.3,-0.481 (inactive),-4.5e-05 (inactive),0.00507 (inactive),15.2% (inactive),9.8% (inactive)
COCCNC(=O)C(C)OC(=O)c1nsc(Cl)c1Cl (centres undefined),551,-8.3% (inactive),0.5% (inactive),101,-45.1% (inactive),115,-0.317 (inactive),1e-05 (inactive),0.00545 (inactive),-6.04% (inactive),-22% (inactive)
Cn1c(Cc2csc(N)n2)nnc1SCC(=O)NC1CCCCC1,662,-3.3% (inactive),-15.2% (inactive),101,16.6% (inactive),91,-0.479 (inactive),1.7e-05 (inactive),0.00433 (inactive),4.63% (inactive),-2.17% (inactive)
Clc1ccccc1OCc1nn2c(-c3ccncc3)nnc2s1,352,2.6% (inactive),35.5% (inactive),91.1,-23.5% (inactive),118,-0.298 (inactive),-6.4e-05 (inactive),0.00567 (inactive),8.19% (inactive),-3.24% (inactive)
O=C(COC(=O)c1ccco1)NCc1cccs1,516,-13% (inactive),-4.6% (inactive),93.5,7.8% (inactive),88.2,-0.534 (inactive),-5.7e-05 (inactive),0.0055 (inactive),5.62% (inactive),5.96% (inactive)
NC(=O)C1(N2CCCCC2)CCN(C2CC(=O)N(Cc3cccs3)C2=O)CC1 (centres undefined),378,-2.6% (inactive),5.2% (inactive),82.9,-117% (inactive),84.9,-0.458 (inactive),-3.2e-05 (inactive),0.00707 (inactive),10.3% (inactive),20.4% (inactive)
O=C(Nc1nc2ccc(S(=O)(=O)N3CCCC3)cc2s1)C1CCCO1 (centres undefined),504,-12.6% (inactive),-7.9% (inactive),55.6,28.1% (inactive),93.1,-0.455 (inactive),-4.6e-05 (inactive),0.00425 (inactive),14.9% (inactive),15.2% (inactive)
Cc1ccc(NC(=O)Nc2ccc3c(c2)N(C)C(=O)CS3)nc1,562,-6.9% (inactive),-30.5% (inactive),123,-45% (inactive),116,-0.395 (inactive),6.1e-05 (inactive),0.00547 (inactive),7.37% (inactive),0.72% (inactive)
CCOC(=O)CC(NS(=O)(=O)c1ccc(NC(C)=O)cc1)c1ccc(OCC)cc1 (centres undefined),376,9.9% (inactive),-7.9% (inactive),95.7,-101% (inactive),126,-0.588 (inactive),3.6e-06 (inactive),0.00588 (inactive),14% (inactive),17.3% (inactive)
Cc1ccccc1C(=O)N1CCC(C(=O)Nc2ccc(S(=O)(=O)N3CCCC3)cc2)CC1,186,6.1% (inactive),-11% (inactive),105,12.2% (inactive),97.5,-0.566 (inactive),-3.8e-05 (inactive),0.0067 (inactive),8.84% (inactive),16.9% (inactive)
O=C(CCn1nc(-c2ccccc2)ccc1=O)N1CCCC1,349,2.1% (inactive),-17% (inactive),95.9,-8.9% (inactive),106,-0.577 (inactive),-2e-05 (inactive),0.00645 (inactive),6.69% (inactive),2.22% (inactive)
COCCn1c(=O)[nH]c2cc(C(=O)NCc3cccnc3)ccc2c1=O,744,3.8% (inactive),7.4% (inactive),93.8,56.4% (active),102,-0.302 (inactive),-4.8e-05 (inactive),0.00755 (inactive),10.8% (inactive),13.4% (inactive)
CCc1nnc(NC(=O)c2ccc(-c3cccc(C(F)(F)F)c3)o2)s1,730,-2.9% (inactive),43.6% (inactive),76.5,-24.2% (inactive),99.1,-0.528 (inactive),-4.6e-05 (inactive),0.00667 (inactive),-0.00167% (inactive),-0.904% (inactive)
Cc1nc(C)c(C(=O)C2=C(O)C(=O)N(CCN3CCOCC3)C2c2cccnc2)s1 (centres undefined),256,-0.4% (inactive),22.5% (inactive),92.8,-7.1% (inactive),96.9,-0.557 (inactive),-0.000101 (inactive),0.0026 (inactive),17.2% (inactive),22.7% (inactive)
Cc1ccc(N2CC(C(=O)N3CCN(C(=O)c4ccco4)CC3)CC2=O)cc1 (centres undefined),600,2.2% (inactive),-16.3% (inactive),114,-39.1% (inactive),100,-0.571 (inactive),-5.1e-05 (inactive),0.00509 (inactive),17.5% (inactive),21.1% (inactive)
CCN1CCN(c2c(Cl)cccc2NC(=O)c2ccco2)CC1,248,10.6% (inactive),-8.4% (inactive),77.9,-12.4% (inactive),84.2,-0.531 (inactive),-2.5e-05 (inactive),0.00466 (inactive),1.94% (inactive),29.2% (inactive)
CC1CCCC(NC(=O)CN2CCN(Cc3ccc(Cl)cc3)C2=O)C1C (centres undefined),512,-6% (inactive),-24.6% (inactive),58.8,-27.1% (inactive),98,-0.553 (inactive),-3.7e-05 (inactive),0.00646 (inactive),14.7% (inactive),20.9% (inactive)
